# Lmaj promast: Leishmania major promastigote growth inhibition. Leishmania major promastigotes, resazurin fluorescence viability. inhibition, % at 10 µM. hit rate 9% among 200,000. AID 1063; in the data active = inhibition above about 50%;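 also: promastigotes grown with compound for 44 hours at 28 °C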
# SKKanGAS inh: blocks kanamycin growth of S. pyogenes SKKanGAS strain | hit rate 1.3% among 300,000 | BacTiter-Glo, 6 h | inhibition, % at 7.5 µM;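 active = mean replicate score, as percent of positive control median, at least 50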;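 also: strain carries kanamycin resistance gene driven by streptokinase promoter and grows in 40 µg/ml kanamycin; loss of luminescence reflects streptokinase promoter inhibition or plain growth inhibition; 0% = median of DMSO wells and 100% = positive control at its reference dose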
# T cruzi inh: T. cruzi replication inhibition | T. cruzi beta-gal in NIH3T3, luminescence, 90 h | inhibition, % (test concentration not listed) | hit rate 1.4% among 300,000;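 active = mean inhibition across valid replicates above about 55%, limit read from the data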;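 also: signal also drops with host cell toxicity which is not excluded here; 0% = plate median of DMSO wells and 100% = zero luminescence signal; higher percent means less beta-gal luminescence so fewer parasites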
#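 System: mouse NIH/3T3 fibroblasts infected with β-gal-expressing T. cruzi Tulahuen C4 / Input: NIH/3T3 cells, 5,000 per well / Buffer or medium: Low-serum DMEM with 2% FBS / Probe or stimulus: 5000 reporter trypomastigotes per well / Schedule: ≥90 h infection period, 3 h prior cell attachment / Measured by: GalScreen luminescence, 60 min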
# Mdm2 MdmX PPI: human Mdm2/MdmX binding inhibition; hit rate 3% among 330,000; inhibition, % at 8 µM; O15151+Q00987; AID 485346; SaOS-2 split-luciferase Mdm2/MdmX complementation, luminescence;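 active = inhibition of at least 50% at 8 µM in the primary screen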
# CSC inhib: blocks cancer stem cells; AID 2717; hit rate 1.1% among 300,000; cancer stem cell-like cells viability, luminescence; inhibition, % at 7.5 µM; in the data active = inhibition above about 75%; tested in HMLE shEcad cells
# Beta apoptosis: beta cell apoptosis inhibition; INS-1E cytokine-induced death, ATP luminescence, 48 h; percent of positive-control rescue, neutral wells zero; protection from apoptosis, % (no concentration beside the values); hit rate 0.8% among 300,000; AID 435005;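 active = Every replicate reaches about 75%, or at least half do and their mean reaches it too, limit read from the data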;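 also: 0% = cytokine-treated negative control wells and 100% = positive control rescue; higher means more ATP so stronger rescue from cytokine killing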
# Numbers without * were called inactive; ? = inconclusive; / = no result given. The list is not random: actives were taken first. Their share in the collection is about 9.4%.
SMILES,Lmaj promast,SKKanGAS inh,T cruzi inh,Mdm2 MdmX PPI,CSC inhib,Beta apoptosis
COc1ccc(C(=O)Sc2ccc(Cl)cc2)cc1OC,54*,-6,15,28,12,-14
CCOC(=O)[C@@H]1[C@H]2COc3ccc(Br)cc3[C@H]2N2C(=O)N(c3ccc(F)cc3)C(=O)[C@@]12C,/,17,7,11,10,-7
CC1CCCN(C(=O)C2CCN(CCCc3ccccc3)CC2)C1 (stereo not given),81*,5,19,25,-9,-4
CC(=O)Nc1sc(NC(=O)c2ccc([N+](=O)[O-])cc2)nc1-c1cccs1,/,56*,33,22,-2,3
Cc1[nH]c2ccccc2c1C(=O)C(=O)NC1CC1,/,0,-15,-11,-11,12
O=C(N/N=C/c1c(F)c(F)c(F)c(F)c1F)c1cccc(S(=O)(=O)N2CCOCC2)c1,-2,-24,1,31,-7,-1
CCOc1ccc2[nH]c(=O)c(C(c3nnnn3C3CCCCC3)N3CCN(C)CC3)cc2c1 (stereo not given),-5,/,/,-19,13,7
Cc1ccc(S(=O)(=O)NCCC(c2ccc(F)cc2)c2ccco2)cc1 (stereo not given),56*,14,13,11,32,-15
COc1ccc(O)c(/C=N/NC(=O)CSc2nnc(C)n2-c2ccccc2)c1,0,-5,7,48,39,35
Cc1ccc(N(Cc2ccc(C(=O)NN=C3CCN(C)CC3)cc2)S(C)(=O)=O)cc1C,34,-2,11,-30,11,-1
Cc1cc(Cl)c(S(=O)(=O)N2CCN(c3ccc(F)cc3)CC2)cc1OCC(=O)NC1CCCCC1,-5,17,?,18,3,103*
O=C(Nc1cnn(Cc2ccc(F)cc2)c1)c1cc(-c2ccco2)on1,69*,7,-6,15,36,26
COC(=O)NC(=S)Nc1ccc(Oc2ccc(Cl)cc2Cl)c(Cl)c1,7,18,62*,43,/,3
O=C1CC(NS(=O)(=O)c2ccc([N+](=O)[O-])cc2)CN1c1ccc2c(c1)OCCO2 (stereo not given),/,-1,36,14,-18,/
O=C(O)C1Nc2ccc(C(F)(F)F)cc2C2OCCC12 (stereo not given),/,1,-9,19,-7,-2
COc1cc(NC(=O)c2cccc(Cl)c2)c(OC)cc1NC(=O)CN1CCOCC1,85*,-4,12,14,-6,5
CC1CCN(C(=O)CSc2nnc(-c3cccnc3)o2)CC1,/,1,2,1,/,-1
CC(=O)c1cc(-c2ccccc2)n(CCC(=O)NC2CCCCC2)c1C,83*,2,-2,7,2,6
CCc1cccc(NC(=O)CCCn2nc(CC)n3c(cc4occc43)c2=O)c1,/,25,-3,5,-9,-1
COc1ccc(CC(=O)NCC2CCCN(Cc3ccc(SC)cc3)C2)cc1 (stereo not given),/,1,68*,2,-4,-3
CCOC(=O)c1ccc(N/C(=N\S(=O)(=O)c2ccccc2C)c2ccccc2)cc1,88*,1,20,13,-10,-11
O=C(N/N=C/c1ccc([N+](=O)[O-])o1)c1cc2ccccc2o1,/,1,64*,15,8,100*
COc1ccc([C@H]2CC(=O)C=C(c3ccc(C(=O)O)cc3)C2)cc1OC,/,/,/,15,-4,3
CCc1ccc(NC(=O)CSc2nc3ccccc3nc2N2CCCCC2)cc1,/,0,27,37,9,17
CC1CCN(C(=O)CSc2nc(N)c(NC(=O)c3ccccc3)c(=O)[nH]2)CC1,/,2,2,-5,-4,2
SMILES,Lmaj promast,SKKanGAS inh,T cruzi inh,Mdm2 MdmX PPI,CSC inhib,Beta apoptosis
CN(Cc1ccc(N(C)C)cc1)C(=O)c1cc2ccccc2o1,/,60*,42,9,11,3
Cc1onc(-c2ccccc2)c1C(=O)NC(=S)NNC(=O)c1ccncc1,-3,35,-9,24,-2,-5
Oc1ccc(CN2CCN(Cc3ccccc3)CC2)c2cccnc12,100*,6,64*,27,7,64
CCCCNC(=S)Nc1cc([N+](=O)[O-])ccc1C,74*,1,12,15,/,/
O=C(NCCCn1ccnc1)c1noc2c1CCc1ccccc1-2,88*,-5,10,-2,7,-3
CC(NC(=O)N(Cc1ccccc1)Cc1ccc2c(c1)OCO2)(C(F)(F)F)C(F)(F)F,94*,-2,11,3,-7,0
CCOc1ccc2nc(NC(=O)C3CCCN(S(=O)(=O)c4cccs4)C3)sc2c1 (stereo not given),55*,42,61*,15,/,4
O=C(Oc1cccc2cccnc12)c1cccc(-n2cnnn2)c1,-6,3,3,30,-9,-2
O=C1NC(=O)/C(=C\c2ccccc2OCc2cccc([N+](=O)[O-])c2)N1,57*,-1,16,23,-3,3
O=C(CCN1C(=O)C2C3CCC(C3)C2C1=O)Nc1ccc(Br)cc1 (stereo not given),60*,3,-11,15,-8,-2
COc1cc(/C=C/C(=O)OCC(=O)N2CCCc3ccccc32)ccc1OC(F)F,/,-7,11,-2,-9,1
Cc1cc(C)cc(NC2=CC(=O)CC(c3ccco3)C2)c1 (stereo not given),5,0,2,6,-3,-5
CCOC(=O)c1sc(N2C(=O)C(O)=C(C(=O)c3ccco3)C2c2cccc([N+](=O)[O-])c2)nc1C (stereo not given),/,65*,19,/,20,10
CCOC(=O)C=C(C(=O)OCC)C(=O)OCC,100*,/,/,/,/,/
C/C(Cl)=C\Cn1c(O)c(N=NC(N)=S)c2ccccc21,4,-7,60*,44,21,11
CC(NC(=O)Cn1c(=O)oc2cc(S(=O)(=O)N3CCCC3)ccc21)c1ccccc1 (stereo not given),100*,5,-5,-26,/,/
CCC(C)Sc1cc(C(F)(F)F)c(C(=O)Nc2ccc(Cl)cc2)cn1 (stereo not given),/,70*,39,42,37,26
Cn1c(O)c(N=NC(=O)c2cc(-c3cccs3)nc3ccccc23)c2ccccc21,2,80*,13,29,/,24
CC1CC(C)CN(C(=O)CN2C(=O)NC3(CCCCCCC3)C2=O)C1 (stereo not given),/,/,/,-14,9,0
O=C(Nn1cnnc1)c1ccc(Cl)cc1,/,0,-12,2,1,-4
O=C(CCc1nnc(C2(c3ccc(Cl)cc3)CCC2)o1)N1CCCC1,/,-1,7,-54,-10,-7
O=C(CSc1ncn[nH]1)Nc1nc(-c2ccccc2)cs1,93*,1,-9,-15,1,-5
CCOc1ccc(-n2c(C)nc3c(cnn3-c3ccc(Cl)cc3)c2=O)cc1,-1,-1,-7,/,/,/
COc1cc(/C=N/NC(=O)CN(Cc2ccccc2)S(=O)(=O)c2ccc3c(c2)OCCO3)ccc1O,7,16,4,-13,4,-6
NC(=O)CC(NC(=O)Cc1ccc(Br)cc1)c1ccc(NC2CCCC2)c([N+](=O)[O-])c1 (stereo not given),/,12,-14,40,43,-5

# Screening results from PubChem BioAssay.
